Measurements taken from the EternaBench riboswitch data.

System: MS2 coat protein
Test: apparent Kd, MS2 coat protein; higher = weaker binding; RNA-MaP array; FMN 200 µM where present
Procedure, shortened: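 SNAP-549-labelled MS2 coat protein, doubled from 0.7 or 1.5 nM to 3 µM, was titrated over designs transcribed by stalled E. coli RNA polymerase on Illumina sequencing-chip clusters. Titrations were run without and then with constant ligand in 100 mM Tris-HCl pH 7.5, 80 mM KCl, 4 mM MgCl2, BSA, DTT, yeast tRNA and Tween-20. The apparent Kd is the median of filtered per-cluster fits to green signal normalised to red-channel RNA signal and control-cluster median Fmax.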

[1] = designed as: ON switch for flavin mononucleotide, no ligand
[2] = ligand present: flavin mononucleotide, designed as: ON switch for flavin mononucleotide
[3] = designed as: OFF switch for flavin mononucleotide, no ligand
[4] = ligand present: flavin mononucleotide, designed as: OFF switch for flavin mononucleotide

Sequence | apparent Kd [1] [nM] | apparent Kd [2] [nM] | apparent Kd [3] [nM] | apparent Kd [4] [nM]
GGGUACAUCGGAGGAUAUCAUGUAAAUACAUGAGGAUCACCCAUGUCGAUGGAGACAGCGGAGAUUGAGAAGGCCGAUGUACCG | 105 | 190 |  | 
GGGUACAUCGGAGGAUAUCAUGUAAAUACAUGAGGAUCACCCAUGUCGAUGGAGACGUCGGAGAUUGAGAAGGCCGAUGUACCG | 91 | 7.8 |  | 
GGGUACAUCGGAGGAUAUCAUGUAAAUACAUGAGGAUCACCCAUGUCGUACGAGAGUACGGAGAUUGAGAAGGCCGAUGUACCG | 24.9 | 15.3 |  | 
GGGUACAUCGGAGGAUAUCAUGUGUAAACAUGAGGAUCACCCAUGUCGUACGAGAGUACGGAGAUUGAGAAGGCCGAUGUACCG | 86.7 | 16.6 |  | 
GGGUACAUCGUAGGAUAUCAUGUAAAUACAUGAGGAUCACCCAUGUCGAUGGAGACAUCGGAGAUUGAGAAGGCCGAUGUACCG | 206 | 17.9 |  | 
GGGUACAUGGGAGGAUAUCCUCAUGAGACAUGAGGAUCACCCAUGUAUUAUAAGCCGAAAGGCAAGGAGAAGGCCCAUGUACCG | 30.2 | 17 |  | 
GGGUCCAACACAGGAUAUGCUGGACUUUGUCCAGCAGAAGGGUGAAGAACAUGAGGAUCACCCAUGUGGAUCCAUAUAUUUAAU | 236 | 17.9 |  | 
GGGUGAGCUCAAGGAUAUCCAAAAUGGUUACAUGAGGAUCACCCAUGUCCAGGCGAAUAAAGGCCGGAGAAGGUGAGGGCCCUC | 60.2 | 156 |  | 
GGUAAAUAAAGAGUACUGUUUUGAACAUGAGGAUCACCCAUGUAGGAUAUGCGAGUUUUGAAUUUGCAGAAGGACAUUUUUAGC |  |  | 19.6 | 20.4
GGUACCAACACAGGAUAUGCUAUCCUUUGGGUAGCAGAAGGGUGAAACAUGAGGAUCACCCAUGUGGUGCCACCCGGUGACGGG | 1180 | 89.2 |  | 
GGUACCAUCACAGGAUAUGCUUUCCGUUGGGAAGCAGAAGGGUGUAACAUGAGGAUCACCCAUGUGGUGCCCGGGCGUGAGCCC | 135 | 15.6 |  | 
GGUACCAUCACAGGAUAUGCUUUCCUUUGGAAAGCAGAAGGGUGUAACAUGAGGAUCACCCAUGUGGUGCCAGGGCGUGAGCCC | 184 | 13 |  | 
GGUACUCAAAGAGUACCAAUACGAACAUGAGGAUCACCCAUGUAGGAUAUGCUACUCAAAGAGCAGCAGAAGGACAUGUGCCUA |  |  | 17.7 | 125
GGUACUCAAAGAGUACGGAGUCGAACAUGAGGAUCACCCAUGUAGGAUAUGCUAUUCUUGAAGUUGCAGAAGGACAUGUGCAGC |  |  | 10.9 | 11.1
GGUACUCAAAGAGUACUUGGUCGAACAUGAGGAUCACCCAUGUAGGAUAUGCAAAGCAAGAAGUAGCAGAAGGACAUGUGCAGC |  |  | 13.5 | 36.1
GGUAGAGAGCAGGAUAUCUUGGGUAAGUAUCGUAGAGAAGGGCUCACAUGAGGAUCACCCAUGUGGUCCUAGAU |  |  | 12.1 | 24.8
GGUAUCGGAGGAGGAUAUGAGCGUAUCGCUGCCUCAGAAGGCCUACUGAUACAUGAGGAUCACCCAUGUUGCGGUAAUCCUACU |  |  | 283 | 23.5
GGUCCAUCAUGAGGAUAUGGCACCUUAUUGGUGCCAGAAGGCAUGUGUAUACACAUGAGGAUCACCCAUGUAAUAAAUUGGACC | 144 | 22.2 |  | 
GGUCCAUUAUGAGGAUAUGGCACCUUAUUGGUGCCAGAAGGCAUGUCUUCACAUGAGGAUCACCCAUGUUAAAUAAAUUGGACC | 16.3 | 17.7 |  | 
GGUCCGUAACAGAAGGCCGUAACUGGUGGUGGCGGAGGAUAUGUGGGCGGCCCUUGACAACAUGAGGAUCACCCAUGUAUGUAA | 328 | 30.6 |  | 
GGUCCUUCUGUUAGGAUAUGCUUUGGGCUUCCGCAGUAGAAGGAACAUGAGGAUCACCCAUGUCCGAUGCCGUA |  |  | 65.3 | 84.4
GGUCGUCAAGUCAGGAUAUCGUAUAAUAGAUAUAACGAGAAGGGACAUGAGGAUCACCCAUGUCGUCUCAUCAG |  |  | 17.1 | 23.7
GGUCGUCACAUUAACAUGAGGAUCACCCAUGUCAAAAGACAUGAGGAUAUGCAUCCUAAUUGGAUGCAGAAGGCAUGGACGACC | 507 | 32.7 |  | 
GGUCGUCACAUUAACAUGAGGAUCACCCAUGUCAAAUAACAUGAGGAUAUGCAUCCUAAUUGGAUGCAGAAGGCAUGGACGACC | 6.72 | 5.39 |  | 
GGUCGUCCCAUUAACAUGAGGAUCACCCAUGUCAAAAGACAUGAGGAUAUGCUACCUAAUUGGUAGCAGAAGGCAUGGACGACC | 1170 | 84.7 |  | 
GGUGAAGCAGGAUAUGUAUCGAUAUACAUGAGGAUCACCCAUGUCAUGUUCGAAUCGCAUAUAGAAGGGCUUCACC |  |  | 13.4 | 16.7
GGUGAAUGAACAUGAGGAUCACCCAUGUACAGGAAACUGAAUGAGGAUAUCCAUAGCAAAGCUAUGGAGAAGGCAUGGGUCACC | 302 | 99.8 |  | 
GGUGCACGCACAGGAUAUCCGGCGAAGCUCGUCGGAGAAGGGUGACAUGAGGAUCACCCAUGUACGUGCAACCCAGUUUGAGAG | 85.2 | 31.4 |  | 

Sequence | apparent Kd [1] [nM] | apparent Kd [2] [nM] | apparent Kd [3] [nM] | apparent Kd [4] [nM]
GGUGCGUAUGUGAGGAUAUGCUGGUCCUUGGUUCAGCAGAAGGCACAUGAGGAUCACCCAUGUGGUGUCGUACC |  |  | 289 | 26.4
GGUGCGUAUGUUAGGAUAUGCUGGUCCUUGGAUCGGCAGAAGGUACAUGAGGAUCACCCAUGUGGUGUCGUUCC |  |  | 64.8 | 72.4
GGUGCGUUUGUGAGGAUAUGCUGGUCCUUGGAUCAGCAGAAGGCACAUGAGGAUCACCCAUGUGGUGUCGUACC |  |  | 447 | 47.3
GGUGGACAUGAGGAUCACCCAUGUGAGGAUAUCGGCCGGUUCGCGGUGGCUGGCGUCUCGAGAAGGCGCAUAGU |  |  | 36.9 | 40.2
GGUGGCGUGAUAACGCUAGAUAUAACAUGAGGAUCACCCAUGUAGGAUAUCCCGCCGUGAGGGCGGGAGAAGGACAACCGAUGG |  |  | 37.1 | 34.9
GGUUAUGAAGGAUAUACAUGAGGAUCACCCAUGUUACGUACUUCGGGAUUCUGCCAGUGUAGAAGGUCAUGUCU |  |  | 24.3 | 49.2
GGUUCCUUCACAGGAUAUGCUAUCCUUUGGGUAGCAGAAGGGUGAUACAUGAGGAUCACCCAUGUGGAGCCAGGGCGUGAGCCC | 1260 | 428 |  | 
GGUUGGCGAGGAUAUACAUGAGGAUCACCCAUGUGGUCCUGCGGUGGAAUCGCCCUUUGUAGAAGGCGCGGGUC |  |  | 49.5 | 44.7
GGUUGGCGAGGAUAUACAUGAGGAUCACCCAUGUGGUCCUGUGGCUGGUCUUACCUUUGUAGAAGGCGCGGGUC |  |  | 88.4 | 93.2
GGUUGUCAUAGUCAUCCUUAACGUACAUGAGGAUCACCCAUGUAGGAUAUGCUACUCAAAGAGUAGCAGAAGGGCGUGUGUCUU |  |  | 31 | 35.5
GGUUGUCAUAGUCAUCCUUUCCGUACAUGAGGAUCACCCAUGUAGGAUAUGCUACUCACGGUGUGGCAGAAGGGCGUGUGUCUU |  |  | 17.9 | 19.9
GUAAACGAUGAGGAUAUAUGAUAUCAAAGCAUCAUAGAAGGCAUCACAUGAGGAUCACCCAUGUGAUCUUCUUU |  |  | 17.5 | 78.5
GUAAAGUGAGGAUAUGGUAAAGUAAGUAUUUAGUAAGUAAUCCAGAAGGCACAUGAGGAUCACCCAUGUAAAUG |  |  | 29.3 | 35.8
GUAAGCAUGUCAGGAUAUCGCAAUAUCAAACCGUGAGAAGGGACAUGAGGAUCACCCAUGUAUUGUUCGGGAGGACCCAGCUGA |  |  | 67.3 | 358
GUAAUUAAUGUAGGAUAUGCAAGGCGAACCUAAGCAGAAGGACAUGAGGAUCACCCAUGUAUUGCGGUCUGCGUUCAGAUCGCU |  |  | 19.5 | 49.5
GUACCUUAUGAGAAGGCGAUCAUGAAACAUGAUCGAGGAUAUCAUGUAAACAUGAGGAUCACCCAUGUAUGGGUAUUAUGGUAC | 191 | 25.6 |  | 
GUACCUUAUGAGAAGGCGAUCAUGAAACAUGAUCGAGGAUAUCAUGUAAACAUGAGGAUCACCCAUGUAUGGGUAUUAUGGUAU | 43.9 | 11.3 |  | 
GUACCUUAUGAGAAGGCGGUCAUGAAACAUGAUCGAGGAUAUCAUGUAAACAUGAGGAUCACCCAUGUAUGGGUAUUAUGGUAA | 61.1 | 11.2 |  | 
GUACUAAAGCUUUGCUUUAGUCGUACAUGAGGAUCACCCAUGUAGGAUAUGGUAGGCUUUGCUUACUAGAAGGAUAGAGUGAUC |  |  | 110 | 36.1
GUACUACCCACAGAUAACUUAGCCAGAAGGGUCUACAUGAGGAUCACCCAUGUGGUCCAAAGUGGACAGGAUAUGGAAACGGUU |  |  | 139 | 12.2
GUACUGAAGCUUUGCUUUAGUCGUACAUGAGGAUCACCCAUGUAGGAUAUGGUAGGCUAUGCUUACUAGAAGGAUAGAGUGAUC |  |  | 88.8 | 46.4
GUACUGACAGGAUAUACAUGAGGAUCACCCAUGUCCUUAUGCUGACAAAAGUCAGCGUGUAGAAGGGUCUGUAC |  |  | 141 | 385
GUACUGUAGUGAGGAUAUACGAGUUCGAUAGAACGGCGAUCCAAUUAUACAUGAGGAUCACCCAUGUAGAAGGCACUUCAGUAC |  |  | 8.88 | 50
GUACUGUAGUGAGGAUAUACGAGUUCGAUAGAACGGCGAUCCAUUUAUACAUGAGGAUCACCCAUGUAGAAGGCACUUCAGUAC |  |  | 6.32 | 53.9
GUAGAGUAAGGAUAUCGUGAAUAGGAUAGAAUGGUUAGAAACGAGAAGGUACAUGAGGAUCACCCAUGUAAUGU |  |  | 20.7 | 21.3
GUAGAGUAGUGAGGAUAUACGAGAUCGAUAGAUCGGCGAUCCAUAUAUACAUGAGGAUCACCCAUGUAGAAGGCACUUCUCUAC |  |  | 6.99 | 103
GUAGAGUAGUGAGGAUAUACGAGUUCGAUAGAACGGCGAUCCAUUAAUACAUGAGGAUCACCCAUGUAGAAGGCACUUCUCUAC |  |  | 6.4 | 69.3
